Data: ChEMBL document CHEMBL1131456, “Synthesis, pharmacological characterization, and quantitative structure-activity relationship analyses of 3,7,9,9-tetraalkylbispidines: derivatives with specific bradycardic activity” (J Med Chem, 1998)

Columns and labels:
Rattus norvegicus [1] = species: Rattus norvegicus; experiment: Selectivity quotient (R&T125/HR75)
Cavia porcellus [2] = species: Cavia porcellus; experiment: Sum of the scores of decrease of the sinus rate and selectivity versus the decrease in force of contraction; type: functional
[3] = Partition coefficient (logP); type: physicochemical; conditions: octanol/water; read-out: logP
In short: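 Lipophilicity was measured by reversed-phase HPLC. Mobile phase was methanol/0.005 M phosphate buffer pH 4 (60/40) with 0.1% SDS and 0.1 M NaClO4, at 23.0 ± 0.5 °C, with UV detection at 205 nm.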

Rattus norvegicus [4] = experiment: In vivo activity in anesthetized rat was measured as the R alpha T-interval of the rat ECG which reflects the time from ventricular excitation to recovery; type: functional, Cardiac ventricle
In short: (§1)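 Male Wistar rats (280–360 g) under urethane (1.25 g/kg ip), intubated and breathing spontaneously. Femoral arterial pressure was recorded with needle-electrode ECG, analysed every 30 s. Compound was given by continuous femoral-vein infusion at 0.1 mL/min, with concentration raised tenfold every 10 min (3 doses). ED75/ED125 is the dose giving a 25% decrease/increase from the predrug value, reported as the geometric mean of individual EDs.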

Cavia porcellus [5] = species: Cavia porcellus; experiment: In vitro activity in guinea pig atria as the functional refractory period (FRP), which is the shortest interval between a double stimulus causing a double contraction.
In short: (§2)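 Isolated guinea pig atria in oxygenated buffer at 35 °C. Right atria beat spontaneously; left atria were paced at 2 Hz with 1 ms rectangular pulses and isometric contractions were recorded. Cumulative concentration–response curves were run with up to five concentrations. EC75/EC125 is the concentration giving a 25% decrease/increase from the predrug value, reported as the geometric mean of individual ECs.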

Rattus norvegicus [6] = species: Rattus norvegicus; experiment: Score value indicates desire effect on heart rate; type: functional
Rattus norvegicus [7] = species: Rattus norvegicus; experiment: Score value indicates selectivity against the undesired effect on diastolic blood pressure; type: functional, Artery
Cavia porcellus [8] = species: Cavia porcellus; experiment: Selectivity quotient (FRP125/SR75); type: functional
In short: (§3)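 Atrial selectivity quotients were calculated from the guinea pig atrial EC values as F75/SR75 and FRP125/SR75.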

Cavia porcellus [9] = species: Cavia porcellus; experiment: In vitro activity in guinea pig atria was measured as rate of spontaneously beating right atrium (SR) which reflects the activity of the sinus node; type: functional; conditions: Cardiac atrium
In short: as §2

Cavia porcellus [10] = species: Cavia porcellus; experiment: Selectivity quotient (F75/SR75); type: functional
In short: as §3

Cavia porcellus [11] = species: Cavia porcellus; experiment: Score value indicates selectivity versus the decrease in force of contraction; type: functional
[12] = Selectivity quotient (DAP125/HR75); # means very high (estimated); type: functional
In short: (§4)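 Male Wistar rats (280–360 g), urethane-anesthetized (1.25 g/kg ip), breathing spontaneously. Femoral artery pressure gave diastolic pressure; subcutaneous needle ECG gave heart rate and RαT interval (R onset to T apex), analyzed every 30 s. Femoral vein infusion at 0.1 mL/min, concentration raised tenfold every 10 min (3 doses). ED75/ED125 (25% change from predrug) were geometric means; quotients DAP125/HR75 and RαT125/HR75.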

Cavia porcellus [13] = species: Cavia porcellus; experiment: Score value indicates decrease of the sinus rate; type: functional
Rattus norvegicus [14] = species: Rattus norvegicus; experiment: Total score (SS)
Rattus norvegicus [15] = species: Rattus norvegicus; experiment: Score point for the selectivity versus additional effect R&T interval.; type: functional
Cavia porcellus [16] = species: Cavia porcellus; experiment: Score point for the selectivity versus additional effect FRP.; type: functional
Cavia porcellus [17] = species: Cavia porcellus; experiment: In vitro activity in guinea pig atria was measured as the peak force of contraction (F) of a stimulated left atrium; type: functional; conditions: Cardiac atrium
In short: as §2

Rattus norvegicus [18] = experiment: In vivo activity in anesthetized rat was measured as the diastolic arterial pressure which provides information on the peripheral resistance of the cardiovascular system and selectivity regarding bradycardia; type: functional, Artery
In short: as §1

Rattus norvegicus [19] = species: Rattus norvegicus; experiment: Selectivity quotient (DAP125/HR75)
Rattus norvegicus [20] = experiment: In vivo activity in anesthetized rat was measured as heart rate which provides information on in vivo bradycardic activity; type: functional
In short: as §1

[21] = Selectivity quotient (F75/SR75); # means very high (estimated); type: functional
In short: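 Isolated atria in oxygenated buffer at 35 °C. Spontaneously beating right atria gave sinus rate; left atria paced at 2 Hz with 1 ms rectangular pulses gave isometric force of contraction. Cumulative concentration-response curves used up to five concentrations. EC75 (25% decrease from predrug value) was taken as the geometric mean of individual values. Quotient is F75/SR75.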

[22] = Selectivity quotient (FRP125/SR75); # # means very low (estimated); type: functional
[23] = Selectivity quotient (R&T125/HR75); # # means very low (estimated); type: functional
In short: as §4

SMILES	logP [3]	Selectivity quotient (Rattus norvegicus [1])	Score (Cavia porcellus [2])	ED125 (Rattus norvegicus [4]) [µM/kg]	EC125 (Cavia porcellus [5]) [µM]	Score (Rattus norvegicus [6])	Score (Rattus norvegicus [7])	Selectivity quotient (Cavia porcellus [8])	EC75 (Cavia porcellus [9]) [µM]	Selectivity quotient (Cavia porcellus [10])	Score (Cavia porcellus [11])	Score (Cavia porcellus [13])	total score (SS) (Rattus norvegicus [14])	Score (Rattus norvegicus [15])	Score (Cavia porcellus [16])	EC75 (Cavia porcellus [17]) [µM]	ED125 (Rattus norvegicus [18]) [µM/kg]	Selectivity quotient (Rattus norvegicus [19])	ED75 (Rattus norvegicus [20]) [µM/kg]	Selectivity quotient [21]	further results
CCC1(C)C2CN(CC3CCCCC3)CC1CN(CC1CCCCC1)C2 (centres undefined)	6.65	0.5	-3	5.5	0.68	4	0	0.11	6.2	0.76	-6	3	4	3	5	4.69	–	–	–	–	Selectivity quotient [12]: #
CC(C)N1CC2CN(C(C)C)CC(C1)C2(C)C	2.48	0.35	0	18	111	1	-3	10.2	10.9	–	-2	2	-2	4	0	–	–	1	52	#	–
CCCCCCN1CC2CC(CN(C)C2)C1	3.18	0.18	-5	8.4	1.4	1	-3	–	–	1	-5	0	-2	5	6	83.8	–	1	46	–	Selectivity quotient [22]: very low
C=CCCN1CC2CN(CC(C)C)CC(C1)C2(CCC)CCC	5.32	0.09	6	0.32	0.73	6	-3	1.66	0.44	52.5	0	6	3	6	3	23.1	2.4	0.68	3.5	–	–
CCCCN1CC2CN(CC(C)C)CC(C1)C2(C)C	3.7	0.13	4	0.73	0.82	5	-1	0.27	3.07	–	0	4	4	5	4	–	>41	>7	5.7	#	–
C1CCC2(C1)C1CN(CC3CC3)CC2CN(CC2CC2)C1 [TEDISAMIL]	4.19	0.47	5	2.5	0.76	5	0	0.56	1.3	37.6	0	5	5	4	3	49	–	–	5.3	–	Selectivity quotient [12]: #

Second part, led by results:

logP [3]	SMILES	Selectivity quotient (Rattus norvegicus [1])	Score (Cavia porcellus [2])	ED125 (Rattus norvegicus [4]) [µM/kg]	EC125 (Cavia porcellus [5]) [µM]	Score (Rattus norvegicus [6])	Score (Rattus norvegicus [7])	Selectivity quotient (Cavia porcellus [8])	EC75 (Cavia porcellus [9]) [µM]	Selectivity quotient (Cavia porcellus [10])	Score (Cavia porcellus [11])	Score (Cavia porcellus [13])	total score (SS) (Rattus norvegicus [14])	Score (Rattus norvegicus [15])	Score (Cavia porcellus [16])	EC75 (Cavia porcellus [17]) [µM]	ED125 (Rattus norvegicus [18]) [µM/kg]	Selectivity quotient (Rattus norvegicus [19])	ED75 (Rattus norvegicus [20]) [µM/kg]	Selectivity quotient [21]	further results
3.85	CCCN1CC2CN(CCC)CC(C1)C2(CC)CC	0.18	3	2.1	1.52	4	-3	0.43	3.53	–	0	3	1	5	4	–	10	0.8	12	#	–
4.37	CCCCN1CC2CN(CCCC)CC(C1)C2(C)CC (centres undefined)	0.13	-2	0.61	0.54	6	-5	0.17	3.21	0.47	-6	4	1	5	5	1.52	0.57	0.12	4.6	–	–
8.26	CCCCCCN1CC2CN(CCCCCC)CC(C1)C2(CC)CCCC (centres undefined)	–	2	4	1.27	0	-3	2.12	0.6	2.32	-4	6	-3	6	2	1.39	–	1	–	–	Selectivity quotient [23]: very low
7.03	CCCCN1CC2CN(CCCC)CC(C1)C2(CCCC)CCCC	0.37	0	3.2	1.01	4	-3	0.53	1.91	1.12	-5	5	1	4	3	2.14	5.1	0.58	8.7	–	–
